Results from different studies.
Compare with care: the assays were run in different laboratories. pIC50: −log10 of the molar value.
Cell line: MIA PaCa-2
Effect on: cell growth or viability

CCCOc1ccc2[nH]cc(C(=O)C(C#N)=Cc3cn(CC)c4ccccc34)c2c1 — pIC50 (MTT; 48 h): 5.28
N#CSCc1cc(=O)oc2cc(O)ccc12 — GI50 (SRB): 5.3 µM
O=C1C(Cl)=C(NCCCN2CCCCC2)C(=O)c2ccccc21 — pIC50 (MTT): 5.32
Cc1sc2c(c1C)C(c1ccc(Cl)cc1)=N[C@@H](CC(=O)NCCCCNC(=O)COc1cccc3c1C(=O)N(C1CCC(=O)NC1=O)C3=O)c1nnc(C)n1-2 (some centres unmarked) — pIC50 (CCK-8; 72 h): < 5.00
CC1=CC(=O)C(C(C)C)=CC1=O — pIC50 (SRB; 48 h): 4.48
COc1ccc2c(C(=O)C(C#N)=Cc3cn(C)c4ccccc34)c[nH]c2c1 — pIC50 (MTT; 48 h): < 4.40
CC(=O)N1CCC(Nc2cc(C(=O)NC[C@H](O)CN3CCc4ccccc4C3)ncn2)CC1 — pIC50 (CCK-8; 72 h): < 4.00
CNC(=O)c1ccccc1Nc1cc(Nc2ccc(N3CCOCC3)cc2OC)ncc1C(F)(F)F — pIC50 (MTT; 48 h): 5.75
CCOc1ccc2[nH]cc(C(=O)C(C#N)=Cc3cn(C)c4ccccc34)c2c1 — pIC50 (MTT; 48 h): 5.87
O=C1C(Cl)=C(NCCN2CCOCC2)C(=O)c2ccccc21 — pIC50 (MTT): 4.71
Cc1cc(=O)oc2cc(OCCCCSC#N)ccc12 — GI50 (SRB): 6.3 µM
